Screening data: PubChem BioAssay, Broad Institute
A selection: hits, their analogues and other compounds. The true share with any hit is near 1.2%.
CaV13 FRET inh – Primary screen for inhibitors of IQ motif and Ca2+-dependent inactivation inhibitor domain binding in CACNA1D, Förster resonance energy transfer in living cells, …; HEK cells, CFP/YFP FRET ICDI-IQ, plate reader, 10 min; percent FRET-ratio fall versus neutral wells; inhibition, % at 12.3 µM; actives 0.098% (n = 340,000); AID 743397;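 active = mean replicate inhibition of at least 30% and at least 1% of replicates passing that level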;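 also: 0% = median of the neutral control wells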
CAL PDZ FP-1 – CAL PDZ peptide-binding inhibitors, primary screen, biochemical, fluorescence polarization, Cer-tagged CAL PDZ, HTS; purified CAL PDZ, TMR-peptide fluorescence polarization, 1 h; actives 0.02% (n = 330,000); inhibition, % at 20 µM; AID 504414, 2011; Golgi-associated PDZ and coiled-coil motif-containing protein (Homo sapiens), Q9HD26;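 active = highest replicate inhibition of at least 40%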;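 also: plate controls were DMSO neutral control wells for no effect and unlabeled competitor peptide control wells for full effect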
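Test system: tagged CAL PDZ domain / Buffer or medium: sodium phosphate/NaCl buffer pH 7.4 with TCEP, IgG, Thesit / Reagent: TMR-labelled reporter peptide T*-PRC34 bound in PDZ groove / Compound dosing: single point, 20 µM / Schedule: 1 h incubation at room temperature before polarization reading / Technique: fluorescence polarization (mP) / Benchmarks: unlabelled peptide, DMSO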
CAL PDZ FP-2 – untagged CAL PDZ binding inhibitors, primary screen, biochemical, fluorescence polarization, HTS; Golgi-associated PDZ and coiled-coil motif-containing protein (Homo sapiens), Q9HD26; purified CAL PDZ, TMR-peptide fluorescence polarization, 1 h; inhibition, % at 24.9 µM; actives 0.92% (n = 300,000); AID 602252, 2012;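 active = mean inhibition of at least 30% with at least half of replicates also reaching 30%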;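 also: 0% = DMSO neutral control and 100% = excess unlabeled competitor peptide PRC23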
ARNT-TACC3 inh – disruptors of ARNT/TACC3 protein interaction, primary screen, biochemical, AlphaScreen, single concentration. AID 623870, 2012. actives 0.66% (n = 390,000). inhibition, % at 9.99 µM. Transforming acidic coiled-coil-containing protein 3 (Homo sapiens), Q9Y6A5. AlphaScreen His-ARNT PAS-B/GST-TACC3 binding, luminescence; TACC3 fragment carries E629A point mutation;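 active = mean inhibition of replicates at least 50% and at least half of replicates each reaching 50%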;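 also: 0% = complete ARNT plus TACC3 wells and 100% = ARNT alone without TACC3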
* marks the source's active call; other numbers are inactive results; ! = repeats disagree.

CN(CC=CCN(C)P(=S)(N1CC1)N1CC1)P(=S)(N1CC1)N1CC1 was read as CaV13 FRET inh -6, CAL PDZ FP-1 -1, CAL PDZ FP-2 34* and ARNT-TACC3 inh 10.
For COc1ccc(-c2ccc([C@@H]3[C@H]4CN(C(=O)Cc5ccccc5)CCCCN4[C@H]3CO)cc2)cc1 the results were ARNT-TACC3 inh 5.
`N#CCCn1cc(C(=O)NCc2ccccc2)c(-c2ccccc2)n1` gave CaV13 FRET inh -5, CAL PDZ FP-1 0, CAL PDZ FP-2 2 and ARNT-TACC3 inh -11.
COc1ccc(-c2ccc3n(c2=O)C[C@@H]2[C@@H](CO)[C@H](C(=O)O)[C@H]3N2C(=O)c2ccccc2F)cc1 was read as ARNT-TACC3 inh -3.
`Cc1nc2ccc(Cl)cc2c(=O)n1-c1ccc([N+](=O)[O-])cc1` gave CaV13 FRET inh -6, CAL PDZ FP-2 75* and ARNT-TACC3 inh -8.
`CC[n+]1c(/C=C/C=C/c2ccc(N(C)C)cc2)sc2ccccc21` gave CaV13 FRET inh -7, CAL PDZ FP-1 1 and ARNT-TACC3 inh 48*.
O=c1[nH]c(=O)n(Cc2ccco2)c(O)c1/C=N/N1CCCCC1 was read as CaV13 FRET inh -2, CAL PDZ FP-1 -1, CAL PDZ FP-2 -4 and ARNT-TACC3 inh active.
`Cc1nc2ccccc2c(=O)n1-c1ccc([N+](=O)[O-])cc1` gave CaV13 FRET inh -2, CAL PDZ FP-2 -3 and ARNT-TACC3 inh 5.
For O=c1[nH]c(O)c(C=NCCc2ccccc2)c(=O)[nH]1 the results were CaV13 FRET inh -18, CAL PDZ FP-1 -1, CAL PDZ FP-2 84* and ARNT-TACC3 inh -1.
CC1CN(c2ccc([N+](=O)[O-])cc2Cl)CCN1 (centres undefined) was read as CaV13 FRET inh -6, CAL PDZ FP-1 1, CAL PDZ FP-2 0 and ARNT-TACC3 inh 49*.
For CN(C)[C@@H]1C(=O)C(C(N)=O)=C(O)[C@@]2(O)C(=O)C3=C(O)c4c(O)cccc4[C@@](C)(O)[C@H]3[C@H](O)[C@@H]12 the results were CaV13 FRET inh -5, CAL PDZ FP-1 2, CAL PDZ FP-2 2 and ARNT-TACC3 inh 52*!.
O=C(Cc1ccccc1)N1CCCCN2[C@H](CO)[C@@H](c3ccc(-c4ccccc4)cc3)[C@@H]2C1 was read as ARNT-TACC3 inh 3.
Screening COc1ccc(C#Cc2ccc([C@@H]3[C@@H](CO)N4CCCCN(C(=O)Cc5ccccc5)C[C@@H]34)cc2)cc1 returned ARNT-TACC3 inh -9.
For CCn1c(NN=O)nc2ccccc21 the results were CaV13 FRET inh -20, CAL PDZ FP-1 -4, CAL PDZ FP-2 -2 and ARNT-TACC3 inh 48*.
O=c1[nH]c(=O)n(Cc2ccco2)c(O)c1C=NC1CC1 was read as CaV13 FRET inh -6, CAL PDZ FP-1 0, CAL PDZ FP-2 -4 and ARNT-TACC3 inh 29.
For CN1CCN(c2ccc([N+](=O)[O-])cc2Cl)CC1 the results were CaV13 FRET inh 3, CAL PDZ FP-1 -2, CAL PDZ FP-2 -3 and ARNT-TACC3 inh 1.
Screening CC(=O)O[C@@H]1CC[C@]2(C)C3CC[C@]4(C)C(=O)[C@H](O)CC4C3[C@@H](OC(C)=O)C[C@H]2C1 (some centres undefined) returned CaV13 FRET inh -5, CAL PDZ FP-1 -1, CAL PDZ FP-2 78* and ARNT-TACC3 inh -2.
For Cc1ccc(-c2nc3ccccc3c(=O)n2-c2cccc(O)c2)cc1 the results were CaV13 FRET inh -4, CAL PDZ FP-1 -3, CAL PDZ FP-2 58* and ARNT-TACC3 inh -1.
`CCn1c(P(C)(=O)O)nc2ccccc21` gave CaV13 FRET inh -3, CAL PDZ FP-1 -1, CAL PDZ FP-2 -2 and ARNT-TACC3 inh -3.
CC(=NCc1cccnc1)c1c(O)n(-c2ccc(Cl)cc2)c(=O)[nH]c1=O was read as CaV13 FRET inh -15, CAL PDZ FP-1 0, CAL PDZ FP-2 46* and ARNT-TACC3 inh 1.
`COC(=O)[C@@H]1[C@@H](CO)[C@@H]2Cn3c(ccc(C4=CCCC4)c3=O)[C@H]1N2C(=O)CC1CC1` gave ARNT-TACC3 inh 9.
For N#CCCn1cc(C(=O)NCc2ccccc2)c(-c2ccc3c(c2)OCCO3)n1 the results were CaV13 FRET inh 2, CAL PDZ FP-1 4, CAL PDZ FP-2 47* and ARNT-TACC3 inh -1.
